Test results reported in the RNAGym collection of RNA variant scans (doi:10.1126/science.aae0568).
Variants at the floor of the assay were thinned out.

B1: tRNA (parent)
chain: GUUCCGUUGGCGUAAUGGUAACGCGUCUCCCUCCUAAGGAGAAGACUGCGGGUUCGAGUCCCGUACGGAACG

Variants of: B1
Test: yeast fitness relative to wild type (ratio to wild type); higher = fitter; tRNA-Arg(CCU), competitive growth, 37 C, YPD
How it was run: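 Gene amplicons from the start population and from each of six end populations were read by 100-nucleotide paired-end sequencing. Those end populations came from pooled Saccharomyces cerevisiae strains carrying tRNA-Arg(CCU) gene variants at the native locus, competed in YPD at 37°C for 24 hours. Fitness relative to wild type was worked out from changes in genotype frequencies. Genotypes needed ≥ 100 starting reads, and estimates < 0.5 were set to 0.5.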

Variant | yeast fitness
A14G C31G C46G | 0.577
U2C U28C C34U U64A A65U | 0.735
A20G C30A C55A G68A | ≤ 0.5
C27U C34A | 0.728
U19G A20U G56A | 0.789
C4A A14U A20C U28G G63U A69C | ≤ 0.5
A45U A65G | 0.947
A14U A20U A36U | 0.568
G10U A20C C34A U53A U54G | ≤ 0.5
C5U U26A A65G | 0.739
A20C G48C C66U | 0.73
U7G C30U G38A | 0.591
G23C C33U A43U A45C | ≤ 0.5
C4U C29U G39C | 0.536
U13A G18C A36G G41C | 0.706
G10A U16A U32C A65G | ≤ 0.5
C5A A14G A40G G41A A45U U53C A57C | ≤ 0.5
U8A A15U C29U G38C | ≤ 0.5
U19A A21U C24A U28C | ≤ 0.5
A15C U28C G48C G50U | ≤ 0.5
U13G C24A | 0.602
C29U A43U C46A G50A C61G G68A | ≤ 0.5
U13A A36U A45U G52C A57U | ≤ 0.5
A14C U28A G44A C55A | ≤ 0.5

Variant | yeast fitness
C24A C27U C29G G44C G68C | ≤ 0.5
A14C C61U A65C | ≤ 0.5
U26A C49U G58A | ≤ 0.5
C22A G25A G48A C61G | ≤ 0.5
C11A C49G | 0.782
U8A C29U | 0.692
G17A C27G C29G A43G | 0.561
U7A G9C G17C G48A U54A | ≤ 0.5
C4G A14C C22U U47C | ≤ 0.5
G9C A45U C55G C61U | ≤ 0.5
U7G G41C C49G U59G G63A C66U | ≤ 0.5
A21U C24A A45U C62U | ≤ 0.5
G23A C34A G52C G63C | ≤ 0.5
C30G U32G C55G | ≤ 0.5
U8G G10A C60U | 0.585
U16G G44A | 0.994
G6A G17C A37C | 0.634
U2A A20C A40G | 0.633
C4A C5G C66U | 0.538
G25A C46U C62G | 0.739
U2A U16C G68A | ≤ 0.5
C24U G44A U54C | 0.726
A40U A43G C60G | ≤ 0.5
C27A C60G | 0.657

Variant | yeast fitness
A45G G63U | 0.732
U7C C22U C29G | ≤ 0.5
G23A A45C | 0.846
G10C G12C G17U G39A C61U A69C | ≤ 0.5
C34A A42G C46U | ≤ 0.5
G9A U19G A57G | 0.503
U19G G39C | 0.75
G10A C61U | 0.744
A14C C27G C33A A45U G63C A69G | ≤ 0.5
C27G A57U U59C | 0.508
A42U A45C A69C | 0.67
G12A C24U A36C C46U C60U A65C | 0.729
A21G C24A | 0.661
U2A C27U C34A | ≤ 0.5
A40U C55U A65C | ≤ 0.5
A20G U59G A69C | 0.526
C33U G39A A57G | ≤ 0.5
C34U C55U C66U | 0.532
U54A A70U | 0.768
G12A A20U C31A G52A C66U | ≤ 0.5
U2A G12A | 0.886
C27U G41C U64C A70C | 0.675
U2C G58A C62G | 0.597
C11U A21C A42G A69C | ≤ 0.5

Variant | yeast fitness
C34U A36G G41A U47A G58C G63C G67A | ≤ 0.5
U16C C34G C55A | 0.58
U3A G12C U19C | ≤ 0.5
U8A A14G C24G A45C U64A | ≤ 0.5
C4A U8G A14U A70U | ≤ 0.5
C29A A57U C60G C62A | ≤ 0.5
C24U C29A U32A C46G A57C | 0.5
C4U A20U A40U G56C | ≤ 0.5
G9C U19C | 0.764
C34U G38C C55A U64C | ≤ 0.5
C5U G17A C49G C60A | ≤ 0.5
G51C A57C | 0.551
U3G C31U C49U G50A | ≤ 0.5
U13C G48C A57C | ≤ 0.5
C5U G9A A43C | 0.653
C11A A15G C61U | 0.528
G12A C27G A65G G68U | 0.544
C22U G41A A65C | ≤ 0.5
G6C C22A C34A A70C | 0.525
A42C A43U | 0.779
G12A A14C C27G C46G A65G | ≤ 0.5
A37U A43G G63A G67C A70G | 0.802
A65U G68U | 0.99
C4G C24U C30A G52C | ≤ 0.5

Variant | yeast fitness
U16G A42G | 0.78
U3A U32A U59G | 0.585
U8A A14U C22U | 0.592
G10C A14U C62U A69C | ≤ 0.5
C5U A20U U26A A65C G67C | ≤ 0.5
U2A C11G C27G U54A C66U | ≤ 0.5
G6A G10A G17A | 0.55
G6A C11U U26A C33A A43G | ≤ 0.5
C46G G63C C66A | ≤ 0.5
U47A G48C G67C | 0.538
C5A G12A U35A A42G A65U | ≤ 0.5
C24G C29A G44C C61U | 0.787
A45G | 0.991
U7G A36U A70U | 0.544
A43U A65C | 0.952
G25A C29U C49U C61A | ≤ 0.5
U13C A14U G41C G48C | ≤ 0.5
G18A U19A G56A C60U C61G | ≤ 0.5
G9A G52C | 0.641
G25C C33G | 0.662
U19A C27U C49U C55U | 0.525
C4G U28G C30A A43C C61G | 0.571
U3A C5U A43G | 0.607
C11G C27U U28A G52A C55U | ≤ 0.5

Variant | yeast fitness
U13G A14C G39C G41A C60G C61U C62G A65U | ≤ 0.5
C30U C34G A57G | 0.569
C5A U35A | 0.73
A37C A43C A65U | 0.537
C33U A45C C49U | 0.652
G23C U59A | 0.704
A15U C34G A37G A40C | 0.59
A21G U28A | 0.81
U19C A37G | 0.784
G38C G58A | 0.756
C5A C60G G67A | ≤ 0.5
G12A C24U C29A | ≤ 0.5
A15C U19A A70C | ≤ 0.5
C4A C24A U26C C29A A36U C60U | ≤ 0.5
C4U C33A | 0.724
U53C C60U | 0.638
G18C C33G A40G G58A U64A | 0.59
A15C G48A A57G C61A | ≤ 0.5
C27A A45G | 0.874
C11G C33A A40G C62A G67C | ≤ 0.5
C24A G39C | 0.705
U19C A21U C49U | 0.966
A36U G50C | 0.587
C29U A36U | 0.567

Variant | yeast fitness
G6A U19G | 0.828
C31G U32C A37U A69C | ≤ 0.5
G10C C22A C29G C49G | ≤ 0.5
C30U U35C A42C G48C | ≤ 0.5
C5G U7C A14C G51C | 0.697
G12C U28A G51A A57U C62U | 0.594
C5U G6U C11U A15G G48C | ≤ 0.5
G25A C46G | 0.99
G41C A70U | 0.88
C5U C55A G68C | ≤ 0.5
U7C C61U | 0.959
C5G U53G A65U | 0.612
G6C G41C C49G U59G G63A C66U | 0.54
U19C C24U C49A U54C C60G | ≤ 0.5
C22A G48A C49U G50A G51C A70C | ≤ 0.5
U3C A21G A43U | 0.989
A14G A21C C34A U47C | ≤ 0.5
U13C C22U C27U A37C A57G | ≤ 0.5
A20G G51A | 0.859
U2A G25A A40C A65C | ≤ 0.5
C5G C27U G56A | 0.619
U28A A43C G48A A70C | 0.577
G50C U54C A57G | ≤ 0.5
